The text below walks through data of ChEMBL document CHEMBL3785041, “Discovery of a Potent Free Fatty Acid 1 Receptor Agonist with Low Lipophilicity, Low Polar Surface Area, and Robust in Vivo Efficacy” (J Med Chem, 2016).

Values after ≈ are worked out from the molar mass of the structure shown. Active and inactive are the calls of the source. No cut-off for these calls is given here.

Series [1] concerns the target T1, Free fatty acid receptor 1 (Homo sapiens, UniProt O14842). The series is described as follows: Agonist activity at human FFA1 receptor expressed in human 1321N1 cells measured for 50 intervals of 0.4 secs by calcium mobilization assay. It counts as functional, cell-based. The essentials: (§1)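 Ca²⁺ read-out at human FFA1. Efficacy is expressed relative to TUG-20 (3-(4-(benzyloxy)phenyl)propanoic acid).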

Series [2] concerns the target T2, Free fatty acid receptor 4 (Homo sapiens, UniProt Q5NUL3).
T2 sequence (Q5NUL3 whole entry): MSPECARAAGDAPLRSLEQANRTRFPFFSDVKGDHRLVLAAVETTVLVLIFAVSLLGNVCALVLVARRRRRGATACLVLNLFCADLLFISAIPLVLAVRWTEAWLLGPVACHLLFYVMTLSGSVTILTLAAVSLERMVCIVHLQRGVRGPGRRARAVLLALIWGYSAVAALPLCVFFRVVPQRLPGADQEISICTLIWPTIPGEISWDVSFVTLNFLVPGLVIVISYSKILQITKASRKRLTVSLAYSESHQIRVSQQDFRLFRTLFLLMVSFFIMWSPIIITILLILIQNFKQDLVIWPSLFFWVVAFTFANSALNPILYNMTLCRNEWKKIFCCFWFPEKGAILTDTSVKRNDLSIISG
The series is described as follows: Agonist activity at human C-terminal YFP-tagged FFA4 receptor expressed in HEK293 cells incubated for 5 mins by BRET based beta-arrestin 2 recruitment assay. It counts as cell-based. The gist of the method: (§2)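 Human FFA4 counter-screen using a β-arrestin mobilization read-out. Efficacy is expressed relative to a reference alkyne FFA1 agonist tested at 10 μM.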

The target in series [3] is T1, Free fatty acid receptor 1. The series is described as follows: Agonist activity at human FFA1 receptor expressed in human 1321N1 cells measured for 50 intervals of 0.4 secs by calcium mobilization assay relative to TUG-20. It is filed as functional, cell-based. The gist of the method: as §1
In series [4] the target is T3, Free fatty acid receptor 4 (Homo sapiens) (UniProt Q5NUL3).
T3 sequence (whole entry): T2 sequence (Q5NUL3 whole entry)
The series is described as follows: Agonist activity at human C-terminal YFP-tagged FFA4 receptor expressed in HEK293 cells incubated for 5 mins by BRET based beta-arrestin 2 recruitment assay relative to TUG-424. It counts as cell-based. The essentials:
as §2

A short description of series [5]: Drug metabolism in human liver microsomes assessed as cytochrome P450-mediated compound oxidation by measuring drug recovery after 1 hr by HPLC analysis. The conditions noted are these: read-out: Drug recovery. It counts as ADME.
The nature of series [6]: Aqueous kinetic solubility in phosphate buffered saline at 200 uM by turbidimetric assay. It counts as physicochemical. The conditions noted are these: read-out: Kinetic_solubility.
For series [7], the system named is Mus musculus. The series is described as follows: Clearance in C57BL/6 mouse plasma at 10 mg/kg, po. It is filed as ADME, organism-based. The conditions noted are these: in vivo.
Series [8] is described as follows: Chemical stability in 0.1 M phosphate buffered saline assessed as drug recovery at 37 degC after 24 hrs. It counts as physicochemical. Conditions: read-out: Drug recovery.
Series [9] is described as follows: Lipophilicity, log D of compound at pH 7.4. It counts as physicochemical. Conditions: buffer.
In series [10] the test system is Mus musculus. The series is described as follows: Antidiabetic activity in C57BL/6 mouse assessed as increase in plasma insulin level at 10 mg/kg administered 15 mins through oral gavage prior to glucose challenge measured after 30 mins by ELISA. It counts as functional, organism-based.
The nature of series [11]: Ratio of Cmax in C57BL/6 mouse plasma to EC50 for human FFA1 receptor expressed in human 1321N1 cells.
A short description of series [12]: Cmax in C57BL/6 mouse plasma at 10 mg/kg, po. Set-up: dose 10 mg/kg, route oral. It counts as ADME, organism-based.
Series [13] can be described thus: Chemical stability in fed state simulated intestinal fluid assessed as drug recovery at 37 degC after 2 hrs. It is filed as physicochemical. Conditions: read-out: Drug recovery.
Series [14] is described as follows: Half life in C57BL/6 mouse plasma at 10 mg/kg, po. It counts as ADME, organism-based.
Series [15] relates to Mus musculus. The series is described as follows: Antidiabetic activity in C57BL/6 mouse assessed as reduction in plasma glucose level at 10 mg/kg administered 15 mins through oral gavage prior to glucose challenge measured after 30 to 120 mins by OGTT. It counts as functional, organism-based.
A short description of series [16]: Chemical stability in fasted state simulated gastric fluid assessed as drug recovery at 37 degC after 2 hrs. Conditions: read-out: Drug recovery. It counts as physicochemical.
Series [17] can be described thus: Chemical stability in fasted state simulated intestinal fluid assessed as drug recovery at 37 degC after 2 hrs. It is filed as physicochemical. Conditions: read-out: Drug recovery.
Series [18] addresses T1, Free fatty acid receptor 1. The series is described as follows: Potency index, ratio of alpha-linolenic acid EC50 to compound EC50 for human FFA1 receptor expressed in human 1321N1 cells. It counts as cell-based.
A short description of series [19]: AUC (0 to infinity) in C57BL/6 mouse plasma at 10 mg/kg, po. Set-up: dose 10 mg/kg, route oral, time infinity. It is filed as ADME, organism-based.
Series [20] can be described thus: Tmax in C57BL/6 mouse plasma at 10 mg/kg, po. It is filed as ADME, organism-based.

T1 sequence (O14842 whole entry): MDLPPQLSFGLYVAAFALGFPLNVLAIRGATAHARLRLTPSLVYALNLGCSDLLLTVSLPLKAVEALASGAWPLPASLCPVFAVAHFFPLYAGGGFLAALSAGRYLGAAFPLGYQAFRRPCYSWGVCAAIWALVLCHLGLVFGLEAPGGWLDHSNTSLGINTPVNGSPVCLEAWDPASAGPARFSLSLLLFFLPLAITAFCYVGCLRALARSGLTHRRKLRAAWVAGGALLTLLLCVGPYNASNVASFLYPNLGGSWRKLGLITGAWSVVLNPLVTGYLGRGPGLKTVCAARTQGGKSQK

As to `CC/C=C\C/C=C\C/C=C\CCCCCCCC(=O)O` [LINOLENIC ACID], in series [1] (read-out: EC50), the EC50 came out at 3 µM.

As for `O=C(O)CCc1ccc(C#CC2CC2)cc1`, the EC50 is 5.01 µM in series [1] (read-out: pEC50 (converted)) and over 100 µM in series [2]. The Efficacy in series [3] worked out at 128%.

For `O=C(O)CCc1ccc(C#CC2=CCCCC2)cc1`, the EC50 in series [1] (read-out: pEC50 (converted)) was 0.2 µM; in series [2] it was over 100 µM. Besides, the Efficacy in series [3] worked out at 100%.

Regarding `C/C=C\C#Cc1ccc(CCC(=O)O)c(F)c1`, the values for the Efficacy in series [4] and in series [3] were 49% and 91%, respectively. The EC50 is 0.0479 µM in series [1] (read-out: pEC50 (converted)) and 17.8 µM in series [2].

Regarding `O=C(O)CCc1ccc(C#CC2CCCCC2)cc1`, the Efficacy came to 118% in series [4] and 98% in series [3]. Also, the results for the EC50 in series [1] (read-out: pEC50 (converted)) and in [2] were 0.513 µM and 9.55 µM, respectively.

`COc1ccc(CCN(C)CCCC(C#N)(c2ccc(OC)c(OC)c2)C(C)C)cc1OC` (centres undefined): the remaining at 1 h in [5] stood at 23%.

`O=C(O)CCc1ccc(C#CC2CCCC2)cc1`: the Efficacy was found to be 105% in series [4] and 94% in [3]. Also, the EC50 was 0.49 µM in series [1] (read-out: pEC50 (converted)) and 33.9 µM in [2].

`C=C(C)C#Cc1ccc(CCC(=O)O)c(F)c1` showed an EC50 in series [2] of over 100 µM. Also, the Efficacy in series [3] was 106%.

In turn, `C/C(C#Cc1ccc(CCC(=O)O)c(F)c1)=C/CO` showed an EC50 in [2] of over 100 µM. Moreover, in series [3], the Efficacy is 105%.

In the case of `O=C(O)CCc1ccc(C#CCCc2ccccc2)cc1`, the Efficacy in series [4] is 102%; in series [3], 128%. The EC50 in [1] (read-out: pEC50 (converted)) was 1.82 µM; in [2], 4.79 µM.

`C/C=C(/C)C#Cc1ccc(CCC(=O)O)c(F)c1`: in series [6], the solubility kinetic at 200 µM was determined as 191 µM (≈ 47 µg/mL). Besides, in series [7], the clearance turned out to be 0.49 mL/min/kg. The remaining at 24 h in series [8] was 100%. In [9], this compound yielded a logD of 1.79. In addition, the outcome in [10] and in series [15] was Active. For the same compound, the Ratio in [11] is over 1000. For the same compound, the Cmax in series [12] was found to be 44.7 µM. Further, the remaining at 1 h in series [5] is 38%. Further, the remaining at 2 h in [13] is 95%; in series [16] it was 84%; in [17], 100%. Further, the Efficacy in [4] was 101%; in [3], 103%. Also, the values for the EC50 in series [1] (read-out: EC50) and in series [2] were 0.02 µM and 20 µM, respectively. Further, the half-life in [14] came out at 99 min. Moreover, the Ratio EC50 in [18] stood at 100. The AUC(0-inf) in series [19] is 138 µM·h. Further, the Tmax in [20] was 15 min.

As for `CCCCCCCC#Cc1ccc(CCC(=O)O)cc1`, the Efficacy in [4] was 102%; in series [3], 84%. Moreover, the EC50 in [1] (read-out: pEC50 (converted)) was 1.45 µM; in [2] it was 4.07 µM.

As to `O=C(O)CCc1ccc(C#CC2(O)CCCCC2)cc1`, the negative-log EC50 (pEC50) in series [1] (1321-n1) was under 4. Further, the EC50 in series [2] is over 100 µM.

Take `C/C=C(\C)C#Cc1ccc(CCC(=O)O)c(F)c1`: the values for the Efficacy in [4] and in series [3] were 89% and 97%, respectively. In series [2], this compound had an EC50 of 26.3 µM.

With `C=C(C)C#Cc1ccc(CCC(=O)O)cc1`, the EC50 is 0.417 µM in series [1] (read-out: pEC50 (converted)) and over 100 µM in series [2]. Moreover, the Efficacy in series [3] came out at 108%.

In the case of `C/C=C/C#Cc1ccc(CCC(=O)O)c(F)c1`, the Efficacy in [4] was 38%; in [3], 97%. Also, the values for the EC50 in [1] (read-out: pEC50 (converted)) and in [2] were 0.209 µM and 34.7 µM, respectively.

In the case of `O=C(O)CCc1ccc(C#CCc2ccccc2)cc1`, the Efficacy in series [4] turned out to be 113%; in series [3], 103%. Moreover, the EC50 was 0.389 µM in series [1] (read-out: pEC50 (converted)) and 10.5 µM in [2].

As to `C#Cc1ccc(CCC(=O)O)cc1`, the EC50 in series [1] (read-out: pEC50 (converted)) and in series [2] was over 100 µM throughout.

Consider `CC(C)=C(C)C#Cc1ccc(CCC(=O)O)cc1`, for which the Efficacy in series [4] amounted to 102%; in [3] it was 105%. Moreover, the results for the EC50 in [1] (read-out: pEC50 (converted)) and in [2] were 0.0832 µM and 7.59 µM, respectively.
